From ChEMBL document CHEMBL1149790, “Synthesis of some novel thiourea derivatives obtained from 5-[(4-aminophenoxy)methyl]-4-alkyl/aryl-2,4-dihydro-3H-1,2,4-triazole-3-thiones and evaluation as antiviral/anti-HIV and anti-tuberculosis agents” (Eur J Med Chem, 2008)
≈ marks a conversion by molar mass, not a printed value. Calls of active or inactive are those of the source. No cut-off for these calls is given here.

Columns and labels:
[1] = system: Human immunodeficiency virus 1; assay: Antiviral activity against HIV1 3B in human MT4 cells assessed as protection against virus-induced cytopathogenicity by MTT assay; assay type: functional, organism-based; parameters: Activity: concentration or dose not given beside the values; settings: for IC50: Human immunodeficiency virus 1, 3B, MT4
Summary of the method: (§1)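 MT-4 cells at 6 × 10⁵ cells/ml infected with HIV-1 IIIB or HIV-2 ROD at 100–300 CCID50; compounds in serial five-fold dilutions, triplicate mock- and virus-infected wells. MTT viability read at 540 and 690 nm after 5 days, median OD of three wells; EC50 = 50% protection from viral cytopathic effect.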

[2] = system: Human immunodeficiency virus 2; assay: Antiviral activity against HIV2 ROD in human MT4 cells assessed as protection against virus-induced cytopathogenicity by MTT assay; assay type: functional, organism-based; parameters: Activity: concentration or dose not given beside the values; settings: for IC50: Human immunodeficiency virus 2, ROD, MT4; summary of the method: as §1
[3] = Cytotoxicity against human MT4 cells by MTT assay; assay type: cell-based
Summary of the method: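 Mock-infected MT-4 cells (6 × 10⁵ cells/ml) with serial five-fold compound dilutions in triplicate; MTT reduction read at 540 and 690 nm after 5 days, median OD of three wells; CC50 = concentration reducing OD540 of mock-infected control by 50%.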

[4] = Cytotoxicity against human HeLa cells; assay type: cell-based
Summary of the method: (§2)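 Uninfected cell cultures exposed to test compounds alongside antiviral assays; minimum cytotoxic concentration (MCC) = concentration causing a microscopically detectable alteration of cell morphology.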

[5] = system: Vesicular stomatitis virus; assay: Antiviral activity against vesicular stomatitis virus in human HeLa cells assessed as inhibition of virus-induced cytopathogenicity; assay type: functional
Summary of the method: (§3)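 Confluent cell monolayers (E6SM, HEL, HeLa or Vero, per line) inoculated with 100 CCID50 virus; 1 h adsorption, residual virus removed, then incubated with compound at 400, 200, 100 … µg/ml. Cytopathicity scored once complete in untreated virus controls; MIC = concentration inhibiting virus-induced cytopathicity.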

Coxsackievirus B4 [6] = assay: Antiviral activity against Coxsackie virus B4 in human HeLa cells assessed as inhibition of virus-induced cytopathogenicity; assay type: functional; settings: Enterovirus B; summary of the method: as §3
[7] = system: Respiratory syncytial virus; assay: Antiviral activity against respiratory syncytial virus in human HeLa cells assessed as inhibition of virus-induced cytopathogenicity; assay type: functional; summary of the method: as §3
E6SM = assay: (§4) Cytotoxicity against human E6SM cells; assay type: cell-based; settings: e6sm; summary of the method: as §2
[8] = Cytotoxicity against human HEL cells assessed as alteration of cell morphology; assay type: cell-based; summary of the method: as §2
Human alphaherpesvirus 1 [9] = assay: Antiviral activity against HSV1 KOS in human E6SM cells assessed as reduction of virus-induced cytopathogenicity; assay type: functional; settings: Human alphaherpesvirus 1, KOS; summary of the method: as §3
Human alphaherpesvirus 1 [10] = assay: Antiviral activity against HSV1 KOS in human HEL cells assessed as reduction of virus-induced cytopathogenicity; assay type: functional; settings: Human alphaherpesvirus 1, KOS; summary of the method: as §3
Human alphaherpesvirus 2 [11] = assay: Antiviral activity against HSV2 G in human E6SM cells assessed as reduction of virus-induced cytopathogenicity; assay type: functional; settings: Human alphaherpesvirus 2, G; summary of the method: as §3
Human alphaherpesvirus 2 [12] = assay: Antiviral activity against HSV2 G in human HEL cells assessed as reduction of virus-induced cytopathogenicity; assay type: functional; settings: Human alphaherpesvirus 2, G; summary of the method: as §3
[13] = system: Vesicular stomatitis virus; assay: Antiviral activity against in Vesicular stomatitis virus in human E6SM cells assessed as reduction of virus-induced cytopathogenicity; assay type: functional; summary of the method: as §3
[14] = system: Vesicular stomatitis virus; assay: Antiviral activity against in Vesicular stomatitis virus in human HEL cells assessed as reduction of virus-induced cytopathogenicity; assay type: functional; summary of the method: as §3
Human alphaherpesvirus 1 [15] = assay: Antiviral activity against thymidine kinase deficient and acyclovir resistant HSV1 KOS in human E6SM cells assessed as reduction of virus-induced cytopathogenicity; assay type: functional; settings: Human alphaherpesvirus 1, KOS; summary of the method: as §3
Human alphaherpesvirus 1 [16] = assay: Antiviral activity against thymidine kinase deficient and acyclovir resistant HSV1 KOS in human HEL cells assessed as reduction of virus-induced cytopathogenicity; assay type: functional; settings: Human alphaherpesvirus 1, KOS; summary of the method: as §3
Vero = assay: Cytotoxicity against african green monkey Vero cells; assay type: cell-based; settings: chlorocebus sabaeus; summary of the method: as §2
Coxsackievirus B4 [17] = assay: Antiviral activity against Coxsackie virus B4 in african green monkey Vero cells assessed as reduction of virus-induced cytopathogenicity; assay type: functional; settings: Enterovirus B; summary of the method: as §3
Punta Toro virus = assay: Antiviral activity against Punta Toro virus in african green monkey Vero cells assessed as reduction of virus-induced cytopathogenicity; assay type: functional; summary of the method: as §3
Human respirovirus 3 = assay: Antiviral activity against Parainfluenza 3 virus in african green monkey Vero cells assessed as reduction of virus-induced cytopathogenicity; assay type: functional; summary of the method: as §3
[18] = system: Mammalian orthoreovirus 1; assay: Antiviral activity against Reo virus 1 in african green monkey Vero cells assessed as reduction of virus-induced cytopathogenicity; assay type: functional; summary of the method: as §3
Sindbis virus = assay: Antiviral activity against Sindbis virus in african green monkey Vero cells assessed as reduction of virus-induced cytopathogenicity; assay type: functional; summary of the method: as §3
[19] = as §4; assay type: cell-based; settings: E6SM cells; summary of the method: as §2
Human betaherpesvirus 5 [20] = assay: Antiviral activity against human cytomegalovirus AD169 infected HEL cells assessed as reduction in virus plaque formation; assay type: functional, organism-based; settings: Human betaherpesvirus 5, AD169, HEL
Human betaherpesvirus 5 [21] = assay: Antiviral activity against human cytomegalovirus Davis infected HEL cells assessed as reduction in virus plaque formation; assay type: functional, organism-based; settings: Human betaherpesvirus 5, Davis
Human alphaherpesvirus 3 [22] = assay: Antiviral activity against TK+ VZV OKA infected HEL cells assessed as reduction in virus plaque formation; assay type: functional, organism-based; settings: Human alphaherpesvirus 3, OKA
Human alphaherpesvirus 3 [23] = assay: Antiviral activity against TK- VZV 07/1 infected HEL cells assessed as reduction in virus plaque formation; assay type: functional, organism-based; settings: Human alphaherpesvirus 3, 07/1, HEL
[24] = system: Mycobacterium tuberculosis; assay: Antitubercular activity against Mycobacterium tuberculosis H37Rv at 6.25 ug/ml by MABA assay; assay type: functional
[25] = Cytotoxicity against human HEL cells assessed as reduction of cell growth; assay type: cell-based
Summary of the method: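 HEL cells; CC50 = compound concentration reducing cell growth by 50%.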

| Compound | Activity [1] [%] | IC50 [1] [µg/mL] | Activity [2] [%] | IC50 [2] [µg/mL] | CC50 [3] [µg/mL] | MCC [4] [µg/mL] | MIC [5] [µg/mL] | MIC (Coxsackievirus B4 [6]) [µg/mL] | MIC [7] [µg/mL] | MCC [8] [µg/mL] | MIC (Human alphaherpesvirus 1 [9]) [µg/mL] | MIC (Human alphaherpesvirus 1 [10]) [µg/mL] | MIC (Human alphaherpesvirus 2 [11]) [µg/mL] | MIC (Human alphaherpesvirus 2 [12]) [µg/mL] | MIC [13] [µg/mL] | MIC [14] [µg/mL] | MIC (Human alphaherpesvirus 1 [15]) [µg/mL] | MIC (Human alphaherpesvirus 1 [16]) [µg/mL] | Activity (Vero) [µg/mL] | MIC (Coxsackievirus B4 [17]) [µg/mL] | other results |
| --- | --- | --- | --- | --- | --- | --- | --- | --- | --- | --- | --- | --- | --- | --- | --- | --- | --- | --- | --- | --- | --- |
| CCCCCCNC(=S)Nc1ccc(-c2n[nH]c(=S)n2CCCCCC)cc1 | 3 | > 1.71 | 1 | > 1.71 | 1.71 (≈ 4.07 µM) | 16 | > 3.2 | > 3.2 | > 3.2 | 16 | > 3.2 | > 3.2 | > 3.2 | > 3.2 | > 3.2 | > 3.2 | > 3.2 | > 3.2 | 16 | > 3.2 | Activity (E6SM): 16 µg/mL; MIC (Punta Toro virus): > 3.2 µg/mL; MIC (Human respirovirus 3): > 3.2 µg/mL; MIC [18]: > 3.2 µg/mL; MIC (Sindbis virus): > 3.2 µg/mL |
| CCNC(=S)Nc1ccc(OCc2n[nH]c(=S)n2C)cc1 | 1.5 | > 107 | 2 | > 125 | ≥ 107 | 400 | > 80 | > 80 | > 80 | > 400 | > 400 | > 400 | 240 (≈ 742 µM) | 240 (≈ 742 µM) | > 400 | > 400 | 240 (≈ 742 µM) | 240 (≈ 742 µM) | 400 | > 80 | MCC [19]: > 400 µg/mL; MIC (Punta Toro virus): > 80 µg/mL; EC50 (Human betaherpesvirus 5 [20]): > 100 µg/mL; EC50 (Human betaherpesvirus 5 [21]): > 100 µg/mL; EC50 (Human alphaherpesvirus 3 [22]): > 100 µg/mL; EC50 (Human alphaherpesvirus 3 [23]): > 100 µg/mL; Activity [24]: inactive; MIC (Human respirovirus 3): > 80 µg/mL; MIC [18]: > 80 µg/mL; MIC (Sindbis virus): > 80 µg/mL; CC50 [25]: > 50 µg/mL |
| CCNC(=S)Nc1ccc(OCc2n[nH]c(=S)n2CC)cc1 | 9.5 | > 88.3 | 8 | > 91.1 | 94.2 (≈ 279 µM) | 400 | > 80 | > 80 | > 80 | > 400 | > 400 | > 400 | 240 (≈ 711 µM) | 240 (≈ 711 µM) | > 400 | > 400 | 240 (≈ 711 µM) | 240 (≈ 711 µM) | 400 | 48 (≈ 142 µM) | MCC [19]: > 400 µg/mL; MIC (Punta Toro virus): > 80 µg/mL; EC50 (Human betaherpesvirus 5 [20]): 49 µg/mL (≈ 145 µM); EC50 (Human betaherpesvirus 5 [21]): 55 µg/mL (≈ 163 µM); EC50 (Human alphaherpesvirus 3 [22]): 64 µg/mL (≈ 190 µM); EC50 (Human alphaherpesvirus 3 [23]): 58 µg/mL (≈ 172 µM); Activity [24]: inactive; MIC (Human respirovirus 3): > 80 µg/mL; MIC [18]: > 80 µg/mL; MIC (Sindbis virus): > 80 µg/mL; CC50 [25]: > 50 µg/mL |
